Measured values: ChEMBL document CHEMBL4304743, “Discovery of ( E)- N1-(3-Fluorophenyl)- N3-(3-(2-(pyridin-2-yl)vinyl)-1 H-indazol-6-yl)malonamide (CHMFL-KIT-033) as a Novel c-KIT T670I Mutant Selective Kinase Inhibitor for Gastrointestinal Stromal Tumors (GISTs)” (J Med Chem, 2019)

How the values were obtained:
[1] = Antiproliferative activity in mouse BAF3 cells after 72 hrs by CCK8 assay; format: cell-based
Procedure, shortened: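 IL-3-independent BaF3 cells carrying tel-c-KIT constructs, grown in RPMI 1640 with 10% FBS. Cells at 1.5-5 × 10^4 cells/mL mixed directly with serial compound dilutions, 72 h at 37 °C, 5% CO2. CCK-8 read-out at 450 nm, normalized to DMSO; GI50 by curve fitting.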

[2] = target: Mast/stem cell growth factor receptor Kit (Homo sapiens, UniProt P10721); test: Inhibition of wild type TEL fused c-KIT (unknown origin) transfected in mouse BAF3 cells assessed as growth inhibition after 72 hrs by CCK8 assay; format: cell-based; details: baf3, 72 h
Chain of Mast/stem cell growth factor receptor Kit (P10721 whole entry, the tested form may be a part): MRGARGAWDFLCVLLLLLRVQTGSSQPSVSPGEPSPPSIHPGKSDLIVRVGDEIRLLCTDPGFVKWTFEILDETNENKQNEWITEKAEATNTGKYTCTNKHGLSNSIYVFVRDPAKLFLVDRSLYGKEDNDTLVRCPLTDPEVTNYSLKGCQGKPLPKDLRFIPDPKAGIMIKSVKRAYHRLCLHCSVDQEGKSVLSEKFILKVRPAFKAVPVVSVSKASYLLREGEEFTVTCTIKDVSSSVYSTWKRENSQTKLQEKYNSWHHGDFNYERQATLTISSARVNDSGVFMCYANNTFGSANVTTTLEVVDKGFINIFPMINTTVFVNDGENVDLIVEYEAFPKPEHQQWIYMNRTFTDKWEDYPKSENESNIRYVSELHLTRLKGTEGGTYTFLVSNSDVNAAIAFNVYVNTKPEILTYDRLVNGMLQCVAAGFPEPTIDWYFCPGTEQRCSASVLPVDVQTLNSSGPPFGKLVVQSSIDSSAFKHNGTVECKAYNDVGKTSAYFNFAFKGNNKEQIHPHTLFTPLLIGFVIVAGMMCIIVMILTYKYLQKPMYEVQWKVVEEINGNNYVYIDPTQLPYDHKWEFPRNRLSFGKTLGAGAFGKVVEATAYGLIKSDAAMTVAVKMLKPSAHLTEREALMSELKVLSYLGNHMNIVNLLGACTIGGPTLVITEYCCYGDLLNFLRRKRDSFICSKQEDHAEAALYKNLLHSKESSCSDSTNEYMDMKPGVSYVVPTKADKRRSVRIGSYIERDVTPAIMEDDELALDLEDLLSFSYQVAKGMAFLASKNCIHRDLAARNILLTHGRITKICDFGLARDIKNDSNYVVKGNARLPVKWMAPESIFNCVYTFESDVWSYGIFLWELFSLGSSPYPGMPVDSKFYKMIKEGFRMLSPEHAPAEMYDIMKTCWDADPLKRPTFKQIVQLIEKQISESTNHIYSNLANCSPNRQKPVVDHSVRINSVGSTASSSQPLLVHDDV
Procedure, shortened: (§1)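 IL-3 independent BaF3 cells stably expressing tel-c-KIT wt or tel-c-KIT T670I, grown in RPMI 1640 with 10% FBS, 2% L-glutamine, 37 °C, 5% CO2. Suspension cells at 1.5 to 5 × 10^4 cells/mL mixed with serial compound dilutions and incubated 72 h. Viability read by CCK-8 absorbance at 450 nm, normalized to DMSO; GI50 from curve fit. Selectivity is wt GI50 over T670I GI50.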

[3] = test system: Mast/stem cell growth factor receptor Kit (Homo sapiens), P10721 [T670I]; test: Inhibition of TEL fused c-KIT T670I mutant (unknown origin) transfected in mouse BAF3 cells assessed as growth inhibition after 72 hrs by CCK8 assay; format: cell-based
Chain of Mast/stem cell growth factor receptor Kit (Homo sapiens), P10721 [T670I] (P10721 whole entry T670I, the tested form may be a part): as the sequence (P10721 whole entry, the tested form may be a part) above, with T670I counted along it
Procedure, shortened: (§2)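 Tel-c-KIT-transformed BaF3 lines (IL-3 independent) kept in RPMI 1640 with 10% FBS, 2% L-glutamine and pen/strep. Cells at 1.5 to 5 × 10^4 cells/mL mixed with graded compound and incubated 72 h at 37 °C, 5% CO2. Viability by CCK-8 absorbance at 450 nm, normalized to DMSO. GI50 from dose–response fit.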

[4] = Selectivity ratio, ratio of inhibition of wild type TEL fused c-KIT (unknown origin) transfected in mouse BAF3 cells assessed as growth inhibition to inhibition of TEL fused c-KIT T670I mutant (unknown origin) transfected in mouse BAF3 cells assessed as growth inhibition; design: species or system Homo sapiens; procedure, shortened: as §1
[5] = test system: Mast/stem cell growth factor receptor Kit (Homo sapiens), P10721 [V559D]; test: Inhibition of TEL fused c-KIT V559D mutant (unknown origin) transfected in mouse BAF3 cells assessed as growth inhibition after 72 hrs by CCK8 assay; format: cell-based; procedure, shortened: as §2
Chain of Mast/stem cell growth factor receptor Kit (Homo sapiens), P10721 [V559D] (P10721 whole entry V559D, the tested form may be a part): as the sequence (P10721 whole entry, the tested form may be a part) above, with V559D counted along it

[6] = test system: Mast/stem cell growth factor receptor Kit (Homo sapiens), P10721 [V559A]; test: Inhibition of TEL fused c-KIT V559A mutant (unknown origin) transfected in mouse BAF3 cells assessed as growth inhibition after 72 hrs by CCK8 assay; format: cell-based; procedure, shortened: as §2
Chain of Mast/stem cell growth factor receptor Kit (Homo sapiens), P10721 [V559A] (P10721 whole entry V559A, the tested form may be a part): as the sequence (P10721 whole entry, the tested form may be a part) above, with V559A counted along it

[7] = test system: Mast/stem cell growth factor receptor Kit (Homo sapiens), P10721 [V559G]; test: Inhibition of TEL fused c-KIT V559G mutant (unknown origin) transfected in mouse BAF3 cells assessed as growth inhibition after 72 hrs by CCK8 assay; format: cell-based; procedure, shortened: as §2
Chain of Mast/stem cell growth factor receptor Kit (Homo sapiens), P10721 [V559G] (P10721 whole entry V559G, the tested form may be a part): as the sequence (P10721 whole entry, the tested form may be a part) above, with V559G counted along it

[8] = test system: Mast/stem cell growth factor receptor Kit (Homo sapiens), P10721 [L576P]; test: Inhibition of TEL fused c-KIT L576P mutant (unknown origin) transfected in mouse BAF3 cells assessed as growth inhibition after 72 hrs by CCK8 assay; format: cell-based; procedure, shortened: as §2
Chain of Mast/stem cell growth factor receptor Kit (Homo sapiens), P10721 [L576P] (P10721 whole entry L576P, the tested form may be a part): as the sequence (P10721 whole entry, the tested form may be a part) above, with L576P counted along it

[9] = test system: Mast/stem cell growth factor receptor Kit (Homo sapiens), P10721 [V559D,V654A]; test: Inhibition of TEL fused c-KIT V654A/V559D double mutant (unknown origin) transfected in mouse BAF3 cells assessed as growth inhibition after 72 hrs by CCK8 assay; format: cell-based; procedure, shortened: as §2
Chain of Mast/stem cell growth factor receptor Kit (Homo sapiens), P10721 [V559D,V654A] (P10721 whole entry V559D/V654A, the tested form may be a part): as the sequence (P10721 whole entry, the tested form may be a part) above, with V559D, V654A counted along it

[10] = test system: Mast/stem cell growth factor receptor Kit (Homo sapiens), P10721 [V654A]; test: Inhibition of TEL fused c-KIT V654A mutant (unknown origin) transfected in mouse BAF3 cells assessed as growth inhibition after 72 hrs by CCK8 assay; format: cell-based; procedure, shortened: as §2
Chain of Mast/stem cell growth factor receptor Kit (Homo sapiens), P10721 [V654A] (P10721 whole entry V654A, the tested form may be a part): as the sequence (P10721 whole entry, the tested form may be a part) above, with V654A counted along it

[11] = test system: Mast/stem cell growth factor receptor Kit (Homo sapiens), P10721 [V559D,T670I]; test: Inhibition of TEL fused c-KIT T670I/V559D double mutant (unknown origin) transfected in mouse BAF3 cells assessed as growth inhibition after 72 hrs by CCK8 assay; format: cell-based; procedure, shortened: as §2
Chain of Mast/stem cell growth factor receptor Kit (Homo sapiens), P10721 [V559D,T670I] (P10721 whole entry V559D/T670I, the tested form may be a part): as the sequence (P10721 whole entry, the tested form may be a part) above, with V559D, T670I counted along it

[12] = test system: Mast/stem cell growth factor receptor Kit (Homo sapiens), P10721 [D816V]; test: Inhibition of TEL fused c-KIT D816V mutant (unknown origin) transfected in mouse BAF3 cells assessed as growth inhibition after 72 hrs by CCK8 assay; format: cell-based; procedure, shortened: as §2
Chain of Mast/stem cell growth factor receptor Kit (Homo sapiens), P10721 [D816V] (P10721 whole entry D816V, the tested form may be a part): as the sequence (P10721 whole entry, the tested form may be a part) above, with D816V counted along it

[13] = test system: Mast/stem cell growth factor receptor Kit (Homo sapiens), P10721 [D816H]; test: Inhibition of TEL fused c-KIT D816H mutant (unknown origin) transfected in mouse BAF3 cells assessed as growth inhibition after 72 hrs by CCK8 assay; format: cell-based; procedure, shortened: as §2
Chain of Mast/stem cell growth factor receptor Kit (Homo sapiens), P10721 [D816H] (P10721 whole entry D816H, the tested form may be a part): as the sequence (P10721 whole entry, the tested form may be a part) above, with D816H counted along it

[14] = test system: Mast/stem cell growth factor receptor Kit (Homo sapiens), P10721 [D820E]; test: Inhibition of TEL fused c-KIT D820E mutant (unknown origin) transfected in mouse BAF3 cells assessed as growth inhibition after 72 hrs by CCK8 assay; format: cell-based; procedure, shortened: as §2
Chain of Mast/stem cell growth factor receptor Kit (Homo sapiens), P10721 [D820E] (P10721 whole entry D820E, the tested form may be a part): as the sequence (P10721 whole entry, the tested form may be a part) above, with D820E counted along it

[15] = test system: Mast/stem cell growth factor receptor Kit (Homo sapiens), P10721 [N822K]; test: Inhibition of TEL fused c-KIT N822K mutant (unknown origin) transfected in mouse BAF3 cells assessed as growth inhibition after 72 hrs by CCK8 assay; format: cell-based; procedure, shortened: as §2
Chain of Mast/stem cell growth factor receptor Kit (Homo sapiens), P10721 [N822K] (P10721 whole entry N822K, the tested form may be a part): as the sequence (P10721 whole entry, the tested form may be a part) above, with N822K counted along it

[16] = test system: Mast/stem cell growth factor receptor Kit (Homo sapiens), P10721 [A829P]; test: Inhibition of TEL fused c-KIT A829P mutant (unknown origin) transfected in mouse BAF3 cells assessed as growth inhibition after 72 hrs by CCK8 assay; format: cell-based; procedure, shortened: as §2
Chain of Mast/stem cell growth factor receptor Kit (Homo sapiens), P10721 [A829P] (P10721 whole entry A829P, the tested form may be a part): as the sequence (P10721 whole entry, the tested form may be a part) above, with A829P counted along it

| SMILES | GI50 at 72 h [1] [nM] | GI50 [2] [nM] | GI50 [3] [nM] | other results |
| --- | --- | --- | --- | --- |
| O=C(CC(=O)Nc1ccc2cn[nH]c2c1)Nc1ccc(Cl)c(C(F)(F)F)c1 | > 10000 | > 10000 | 2670 | – |
| O=C(CC(=O)Nc1ccc2c(/C=C/c3ccccn3)n[nH]c2c1)Nc1ccc(Cl)c(C(F)(F)F)c1 | 7400 | 25 | 2 | RatioGI50 [4]: 12 |
| O=C(CC(=O)Nc1c(F)c(F)c(F)c(F)c1F)Nc1ccc2c(/C=C/c3ccccn3)n[nH]c2c1 | 3680 | 2950 | 1300 | – |
| Cc1cccc(NC(=O)CC(=O)Nc2ccc3c(/C=C/c4ccccn4)n[nH]c3c2)c1 | > 10000 | 1430 | 170 | – |
| CN(C)c1cccc(NC(=O)CC(=O)Nc2ccc3c(/C=C/c4ccccn4)n[nH]c3c2)c1 | > 10000 | 3870 | 594 | – |
| Cc1ccc(-c2n[nH]c3cc(NC(=O)CC(=O)Nc4ccc(Cl)c(C(F)(F)F)c4)ccc23)cn1 | 4910 | 183 | 59 | – |
| O=C(Nc1ccc(Cl)c(C(F)(F)F)c1)C1(C(=O)Nc2ccc3c(/C=C/c4ccccn4)n[nH]c3c2)CC1 | > 10000 | 1000 | 230 | – |
| CNC(=O)c1ccc(-c2n[nH]c3cc(NC(=O)CC(=O)Nc4ccc(Cl)c(C(F)(F)F)c4)ccc23)cc1 | > 10000 | 338 | 57 | RatioGI50 [4]: 6 |
| O=C(Nc1ccc2c(/C=C/c3ccccn3)n[nH]c2c1)c1ccc(Cl)c(C(F)(F)F)c1 | 1710 | 2970 | 1710 | – |
| NC(=O)c1cccc(-c2n[nH]c3cc(NC(=O)CC(=O)Nc4ccc(Cl)c(C(F)(F)F)c4)ccc23)c1 | > 10000 | 1550 | 339 | – |
| O=C(CC(=O)Nc1ccc2c(/C=C/c3ccccn3)n[nH]c2c1)Nc1cccc(Br)c1 | 6090 | 943 | 113 | – |
| O=C(CC(=O)Nc1ccc2c(/C=C/c3ccccn3)n[nH]c2c1)Nc1cccc(C(F)(F)F)c1 | > 10000 | 216 | 86 | – |
| CNC(=O)c1ccccc1Sc1ccc2c(/C=C/c3ccccn3)n[nH]c2c1 [AXITINIB] | – | 105 | 108 | GI50 [5]: 12 nM; GI50 [6]: 5 nM; GI50 [7]: 2 nM; GI50 [8]: 7 nM; GI50 [9]: 13 nM; GI50 [10]: 14 nM; GI50 [11]: 129 nM; GI50 [12]: 2020 nM; GI50 [13]: 1820 nM; GI50 [14]: 156 nM; GI50 [15]: 1720 nM; GI50 [16]: 406 nM |
| O=C(CC(=O)Nc1ccc2c(-c3cccnc3)n[nH]c2c1)Nc1ccc(Cl)c(C(F)(F)F)c1 | > 10000 | 320 | 45 | RatioGI50 [4]: 7 - 15 |
| O=C(CC(=O)Nc1cc(F)ccc1F)Nc1ccc2c(/C=C/c3ccccn3)n[nH]c2c1 | 5080 | 3460 | 847 | – |
| O=C(CC(=O)Nc1ccc2c(-c3cccc(F)c3)n[nH]c2c1)Nc1ccc(Cl)c(C(F)(F)F)c1 | > 10000 | 1120 | 179 | – |
| Cc1n[nH]c2cc(NC(=O)CC(=O)Nc3ccc(Cl)c(C(F)(F)F)c3)ccc12 | > 10000 | > 10000 | 1880 | – |
| CNC(=O)c1cncc(-c2n[nH]c3cc(NC(=O)CC(=O)Nc4ccc(Cl)c(C(F)(F)F)c4)ccc23)c1 | > 10000 | > 10000 | 4840 | – |
| CN1CCN(Cc2ccc(-c3n[nH]c4cc(NC(=O)CC(=O)Nc5ccc(Cl)c(C(F)(F)F)c5)ccc34)cc2)CC1 | 911 | 19 | 12 | – |
| CN1CCN(c2cccc(NC(=O)CC(=O)Nc3ccc4c(/C=C/c5ccccn5)n[nH]c4c3)c2)CC1 | > 10000 | > 10000 | 6170 | – |
| CN1CCN(c2ccc(-c3n[nH]c4cc(NC(=O)CC(=O)Nc5ccc(Cl)c(C(F)(F)F)c5)ccc34)cc2)CC1 | 1350 | 25 | 12 | – |
| O=C(CC(=O)Nc1ccc2c(/C=C/c3ccccn3)n[nH]c2c1)Nc1cccc(Cl)c1 | 3610 | 923 | 111 | – |
| O=C(CC(=O)Nc1ccc2c(/C=C/c3ccccn3)n[nH]c2c1)Nc1ccc(F)cc1 | 5860 | 554 | 111 | – |
| O=C(CC(=O)Nc1ccccc1F)Nc1ccc2c(/C=C/c3ccccn3)n[nH]c2c1 | 5090 | 2160 | 312 | – |
| O=C(CC(=O)Nc1ccc2c(/C=C/c3ccccn3)n[nH]c2c1)Nc1ccccc1 | 6720 | 2220 | 117 | RatioGI50 [4]: 19 |
| O=C(CC(=O)Nc1ccc2c(/C=C/c3ccccn3)n[nH]c2c1)Nc1cc(F)cc(F)c1 | 4240 | 1870 | 399 | – |
| COc1cccc(NC(=O)CC(=O)Nc2ccc3c(/C=C/c4ccccn4)n[nH]c3c2)c1 | > 10000 | 2740 | 234 | – |
| O=C(Cc1ccc(Cl)c(C(F)(F)F)c1)Nc1ccc2c(/C=C/c3ccccn3)n[nH]c2c1 | 3790 | 5500 | 3180 | – |
| Cn1cc(-c2n[nH]c3cc(NC(=O)CC(=O)Nc4ccc(Cl)c(C(F)(F)F)c4)ccc23)cn1 | > 10000 | 350 | 23 | RatioGI50 [4]: 7 - 15 |
| O=C(Nc1ccc(Cl)c(C(F)(F)F)c1)Nc1ccc2c(/C=C/c3ccccn3)n[nH]c2c1 | 1900 | 1600 | 1150 | – |
